Active and inactive are the calls of the source. No cut-off for these calls is given here.
How the values were obtained:
[1] = test system: Mus musculus; experiment: In vivo degradation of phosphorylated STAT3 Y705 in SCID mouse xenografted with MOLM-16 cells at 50 mg/kg, iv measured upto 72 hrs by Western blot analysis relative to control; format: functional
How it was run: (§1)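 SCID mice bearing subcutaneous Molm-16 tumors (3 × 10^6 cells in Matrigel; treated at ~150 mm3) given a single intravenous dose in 10% PEG400 + 90% PBS, or vehicle. Tumors harvested at time points. Lysates immunoblotted for total STAT3 and pSTAT3 Y705, compared with vehicle control.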

[2] = test system: Mus musculus; experiment: In vivo degradation of STAT3 in SCID mouse xenografted with MOLM-16 cells at 50 mg/kg, iv measured upto 1 hr by Western blot analysis relative to control; format: functional; how it was run: as §1
[3] = biological target: T1, Protein cereblon/Signal transducer and activator of transcription 3 (Homo sapiens, UniProt P40763+Q96SW2); experiment: Protac activity at CRBN/STAT3 in human SUDHL1 cells assessed as degradation of STAT3 at 0.01 to 10 uM incubated for 18 hrs by Western blot analysis; format: cell-based
How it was run: (§2)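 SU-DHL-1 cells treated 18 h with test compound at 0.01–10 μM, or control compounds at 10 μM. Lysates separated by SDS–PAGE, transferred to PVDF, blocked 1 h in 5% blocker/TBST, probed for each STAT protein, and detected by chemiluminescence.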
Target sequence in this assay (P40763 2-770 limits assumed): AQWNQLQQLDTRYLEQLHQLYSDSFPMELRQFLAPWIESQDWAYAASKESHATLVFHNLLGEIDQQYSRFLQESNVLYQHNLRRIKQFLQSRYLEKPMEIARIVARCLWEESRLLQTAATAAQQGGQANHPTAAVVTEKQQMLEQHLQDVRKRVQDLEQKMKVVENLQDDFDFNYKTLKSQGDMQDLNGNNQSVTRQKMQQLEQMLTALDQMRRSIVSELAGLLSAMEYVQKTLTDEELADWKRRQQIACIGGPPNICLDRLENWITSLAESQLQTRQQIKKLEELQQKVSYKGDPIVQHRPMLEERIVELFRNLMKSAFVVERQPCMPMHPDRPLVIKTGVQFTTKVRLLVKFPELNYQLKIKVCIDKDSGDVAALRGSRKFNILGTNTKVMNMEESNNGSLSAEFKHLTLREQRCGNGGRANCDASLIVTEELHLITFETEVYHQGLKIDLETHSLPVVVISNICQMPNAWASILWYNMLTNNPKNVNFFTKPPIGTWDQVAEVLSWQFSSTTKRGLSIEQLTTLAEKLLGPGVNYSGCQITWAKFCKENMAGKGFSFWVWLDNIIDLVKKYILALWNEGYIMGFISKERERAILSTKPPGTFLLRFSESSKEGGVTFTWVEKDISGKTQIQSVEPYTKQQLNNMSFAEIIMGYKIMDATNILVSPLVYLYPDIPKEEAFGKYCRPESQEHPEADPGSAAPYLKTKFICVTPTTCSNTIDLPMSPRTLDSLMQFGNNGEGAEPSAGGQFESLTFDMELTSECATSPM
Target sequence in this assay (Q96SW2 whole entry partner): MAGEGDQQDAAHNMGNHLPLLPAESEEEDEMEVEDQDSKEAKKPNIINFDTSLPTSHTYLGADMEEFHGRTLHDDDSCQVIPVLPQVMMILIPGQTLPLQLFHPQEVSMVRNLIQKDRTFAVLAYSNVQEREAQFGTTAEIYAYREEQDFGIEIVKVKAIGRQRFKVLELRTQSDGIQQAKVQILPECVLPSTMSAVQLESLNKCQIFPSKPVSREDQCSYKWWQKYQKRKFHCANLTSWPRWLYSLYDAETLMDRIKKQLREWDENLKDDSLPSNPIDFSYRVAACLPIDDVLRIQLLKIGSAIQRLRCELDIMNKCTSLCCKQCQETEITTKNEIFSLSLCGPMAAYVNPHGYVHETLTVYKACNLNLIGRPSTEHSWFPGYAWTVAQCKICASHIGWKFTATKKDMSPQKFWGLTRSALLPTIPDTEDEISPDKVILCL

[4] = organism: Homo sapiens; experiment: Selectivity index, ratio of protac activity at CRBN/STAT2 in human SUDHL1 cells to protac activity at CRBN/STAT3 in human SUDHL1 cells; format: cell-based
How it was run: (§3)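 SU-DHL-1 cells treated 18 h with compound at 0.01–10 μM, or controls at 10 μM. Immunoblotting used SDS–PAGE, PVDF transfer, 1 h block in 5% blocker/TBST, primary and secondary antibodies and chemiluminescence. Levels of other STAT family members compared with STAT3 to express degradation selectivity.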

[5] = biological target: Protein cereblon/Signal transducer and activator of transcription 6 (Homo sapiens) (UniProt P42226+Q96SW2); experiment: Protac activity at CRBN/STAT6 in human MOLM16 cells assessed as degradation of STAT6 at 0.01 to 10 uM incubated for 4 hrs by Western blot analysis; format: cell-based
How it was run: (§4)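 Molm-16 cells treated 4 h with test compound at 0.01–10 μM, or control compounds at 10 μM. Lysates separated by SDS–PAGE, transferred to PVDF, blocked 1 h in 5% blocker/TBST, probed for each STAT protein, and detected by chemiluminescence.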

[6] = biological target: T1, Protein cereblon/Signal transducer and activator of transcription 3; experiment: Protac activity at CRBN/STAT3 in human SUDHL1 cells assessed as degradation of STAT3 incubated for 16 hrs by Western blot analysis; format: cell-based
Target sequence in this assay (P40763 whole entry): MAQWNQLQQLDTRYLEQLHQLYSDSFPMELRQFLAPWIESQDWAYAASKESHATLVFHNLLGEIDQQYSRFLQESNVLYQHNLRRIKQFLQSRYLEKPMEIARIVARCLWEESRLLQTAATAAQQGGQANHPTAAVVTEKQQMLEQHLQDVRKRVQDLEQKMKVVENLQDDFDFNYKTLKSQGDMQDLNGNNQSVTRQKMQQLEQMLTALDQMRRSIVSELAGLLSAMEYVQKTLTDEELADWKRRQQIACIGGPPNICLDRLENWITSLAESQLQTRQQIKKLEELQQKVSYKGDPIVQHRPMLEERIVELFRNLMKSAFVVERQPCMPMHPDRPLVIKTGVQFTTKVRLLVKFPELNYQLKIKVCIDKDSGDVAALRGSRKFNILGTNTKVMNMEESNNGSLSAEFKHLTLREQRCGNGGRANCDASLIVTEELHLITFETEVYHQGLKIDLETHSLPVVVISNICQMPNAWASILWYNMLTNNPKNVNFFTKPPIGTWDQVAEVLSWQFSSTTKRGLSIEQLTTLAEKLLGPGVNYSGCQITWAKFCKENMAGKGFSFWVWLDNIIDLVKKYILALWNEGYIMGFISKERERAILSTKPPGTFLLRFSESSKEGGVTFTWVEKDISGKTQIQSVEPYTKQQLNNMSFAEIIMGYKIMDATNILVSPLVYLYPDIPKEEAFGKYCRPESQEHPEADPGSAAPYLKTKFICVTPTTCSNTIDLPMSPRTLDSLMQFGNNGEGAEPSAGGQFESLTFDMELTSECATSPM
Target sequence in this assay (Q96SW2 whole entry): as the sequence (Q96SW2 whole entry partner) above

[7] = organism: Homo sapiens; experiment: Selectivity index, ratio of protac activity at CRBN/STAT4 in human MOLM16 cells to protac activity at CRBN/STAT3 in human MOLM16 cells; format: cell-based
How it was run: (§5)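 Molm-16 cells treated 4 h with compound at 0.01–10 μM, or controls at 10 μM. Western blot of lysates: SDS–PAGE, PVDF, 1 h block in 5% blocker/TBST, primary and secondary antibodies, chemiluminescent detection. STAT1, -2, -4, -5A/B and -6 levels read against STAT3 to give degradation selectivity.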

[8] = organism: Homo sapiens; experiment: Selectivity index, ratio of protac activity at CRBN/STAT5A in human SUDHL1 cells to protac activity at CRBN/STAT3 in human SUDHL1 cells; format: cell-based; how it was run: as §3
[9] = biological target: Protein cereblon/Signal transducer and activator of transcription 4 (Homo sapiens) (UniProt Q96SW2+Q14765); experiment: Protac activity at CRBN/STAT4 in human SUDHL1 cells assessed as degradation of STAT4 at 0.01 to 10 uM incubated for 18 hrs by Western blot analysis; format: cell-based; how it was run: as §2
[10] = Antiproliferative activity against human MOLM16 cells assessed as reduction in cell viability incubated for 4 days by cell-titer glo luminescent assay; format: functional, cell-based; conditions: MOLM16, 96 h
How it was run: (§6)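 Viability assay: cells incubated with serially diluted compounds for 4 days, viability read by CellTiter-Glo luminescence; IC50 from concentration–response.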

[11] = biological target: T2, Signal transducer and activator of transcription 4 (Homo sapiens, UniProt Q14765); experiment: Binding affinity to recombinant human His/SUMO-tagged STAT4 (133 to 705 residues) expressed in Escherichia coli Rosetta (DE3) incubated for 1 hr by fluorescence polarization assay
T2 sequence (Q14765 whole entry): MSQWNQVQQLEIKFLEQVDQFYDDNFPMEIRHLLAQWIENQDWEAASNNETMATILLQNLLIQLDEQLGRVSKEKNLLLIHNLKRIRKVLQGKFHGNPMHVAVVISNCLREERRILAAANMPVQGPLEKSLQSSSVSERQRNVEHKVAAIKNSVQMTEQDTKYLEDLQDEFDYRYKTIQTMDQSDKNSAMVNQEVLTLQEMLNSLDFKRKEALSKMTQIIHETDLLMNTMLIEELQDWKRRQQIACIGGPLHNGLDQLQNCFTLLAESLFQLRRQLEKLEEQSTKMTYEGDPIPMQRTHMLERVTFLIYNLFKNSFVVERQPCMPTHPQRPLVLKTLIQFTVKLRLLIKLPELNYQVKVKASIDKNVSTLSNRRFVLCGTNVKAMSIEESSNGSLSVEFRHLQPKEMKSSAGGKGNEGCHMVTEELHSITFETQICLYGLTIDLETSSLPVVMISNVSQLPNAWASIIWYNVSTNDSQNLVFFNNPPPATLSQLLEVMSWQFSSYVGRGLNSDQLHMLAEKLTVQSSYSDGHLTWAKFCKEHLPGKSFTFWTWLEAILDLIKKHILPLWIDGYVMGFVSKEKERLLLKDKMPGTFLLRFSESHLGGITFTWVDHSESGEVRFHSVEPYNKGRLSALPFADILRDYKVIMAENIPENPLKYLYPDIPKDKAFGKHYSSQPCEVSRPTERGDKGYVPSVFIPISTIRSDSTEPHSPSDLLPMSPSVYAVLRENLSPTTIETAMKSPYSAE

[12] = test system: SU-DHL-1; experiment: Antiproliferative activity against human SUDHL1 cells assessed as reduction in cell viability incubated for 4 days by cell-titer glo luminescent assay; format: functional, cell-based; conditions: SU-DHL-1, 96 h; how it was run: as §6
[13] = biological target: Protein cereblon/Signal transducer and activator of transcription 2 (Homo sapiens) (UniProt Q96SW2+P52630); experiment: Protac activity at CRBN/STAT2 in human MOLM16 cells assessed as degradation of STAT2 at 0.01 to 10 uM incubated for 4 hrs by Western blot analysis; format: cell-based; how it was run: as §4
[14] = organism: Homo sapiens; experiment: Selectivity index, ratio of protac activity at CRBN/STAT1 in human MOLM16 cells to protac activity at CRBN/STAT3 in human MOLM16 cells; format: cell-based; how it was run: as §5
[15] = biological target: Protein cereblon/Signal transducer and activator of transcription 5A (Homo sapiens) (UniProt P42229+Q96SW2); experiment: Protac activity at CRBN/STAT5A in human SUDHL1 cells assessed as degradation of STAT5A at 0.01 to 10 uM incubated for 18 hrs by Western blot analysis; format: cell-based; how it was run: as §2
[16] = organism: Homo sapiens; experiment: Selectivity index, ratio of protac activity at CRBN/STAT6 in human SUDHL1 cells to protac activity at CRBN/STAT3 in human SUDHL1 cells; format: cell-based; how it was run: as §3

Sequence of Protein cereblon/Signal transducer and activator of transcription 6 (Homo sapiens) (P42226 2-847 limits assumed): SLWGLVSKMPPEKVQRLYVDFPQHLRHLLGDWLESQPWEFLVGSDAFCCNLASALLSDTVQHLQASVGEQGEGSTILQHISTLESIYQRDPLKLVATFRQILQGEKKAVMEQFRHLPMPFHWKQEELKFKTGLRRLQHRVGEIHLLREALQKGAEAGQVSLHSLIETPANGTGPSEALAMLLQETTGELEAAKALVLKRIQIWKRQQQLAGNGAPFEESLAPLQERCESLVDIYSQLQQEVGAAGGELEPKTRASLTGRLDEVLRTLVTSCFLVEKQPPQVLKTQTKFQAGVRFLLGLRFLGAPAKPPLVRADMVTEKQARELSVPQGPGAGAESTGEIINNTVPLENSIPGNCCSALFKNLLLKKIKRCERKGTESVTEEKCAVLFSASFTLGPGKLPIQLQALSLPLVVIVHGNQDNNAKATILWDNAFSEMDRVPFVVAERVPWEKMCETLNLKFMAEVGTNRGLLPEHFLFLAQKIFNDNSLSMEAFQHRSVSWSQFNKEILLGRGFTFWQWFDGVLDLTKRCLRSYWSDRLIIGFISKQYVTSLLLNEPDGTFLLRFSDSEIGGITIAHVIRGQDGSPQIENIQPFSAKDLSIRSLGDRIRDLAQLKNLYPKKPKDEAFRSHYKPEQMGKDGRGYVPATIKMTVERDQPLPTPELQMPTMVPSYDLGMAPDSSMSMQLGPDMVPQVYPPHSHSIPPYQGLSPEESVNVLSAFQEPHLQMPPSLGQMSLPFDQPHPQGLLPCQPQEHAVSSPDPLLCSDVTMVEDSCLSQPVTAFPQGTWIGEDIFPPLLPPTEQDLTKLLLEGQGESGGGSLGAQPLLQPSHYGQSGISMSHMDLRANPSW
Sequence of Protein cereblon/Signal transducer and activator of transcription 6 (Homo sapiens) (Q96SW2 whole entry partner): as the sequence (Q96SW2 whole entry partner) above
Sequence of Protein cereblon/Signal transducer and activator of transcription 5A (Homo sapiens) (P42229 whole entry, looked up): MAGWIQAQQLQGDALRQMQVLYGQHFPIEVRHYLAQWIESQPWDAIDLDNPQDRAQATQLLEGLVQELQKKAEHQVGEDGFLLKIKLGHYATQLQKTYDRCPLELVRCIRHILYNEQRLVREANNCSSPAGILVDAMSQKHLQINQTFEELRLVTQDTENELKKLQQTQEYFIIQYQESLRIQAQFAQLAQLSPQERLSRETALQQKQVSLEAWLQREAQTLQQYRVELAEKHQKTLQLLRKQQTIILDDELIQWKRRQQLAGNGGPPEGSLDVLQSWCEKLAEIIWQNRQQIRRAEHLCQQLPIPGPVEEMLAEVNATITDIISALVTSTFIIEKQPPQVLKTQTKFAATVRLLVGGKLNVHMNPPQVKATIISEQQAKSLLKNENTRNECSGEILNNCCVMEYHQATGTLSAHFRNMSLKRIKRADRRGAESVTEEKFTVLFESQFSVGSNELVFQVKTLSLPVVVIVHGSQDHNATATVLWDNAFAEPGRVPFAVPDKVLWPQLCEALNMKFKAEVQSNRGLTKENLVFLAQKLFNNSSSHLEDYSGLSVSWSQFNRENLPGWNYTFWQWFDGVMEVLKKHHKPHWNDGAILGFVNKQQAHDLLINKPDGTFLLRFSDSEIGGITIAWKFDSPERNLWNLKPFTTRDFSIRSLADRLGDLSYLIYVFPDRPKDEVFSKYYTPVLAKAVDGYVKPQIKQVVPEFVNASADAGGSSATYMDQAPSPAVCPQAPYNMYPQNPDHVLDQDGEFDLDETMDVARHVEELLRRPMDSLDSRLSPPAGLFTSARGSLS
Sequence of Protein cereblon/Signal transducer and activator of transcription 5A (Homo sapiens) (Q96SW2 whole entry, looked up): as the sequence (Q96SW2 whole entry partner) above
Sequence of Protein cereblon/Signal transducer and activator of transcription 2 (Homo sapiens) (P52630 whole entry, looked up): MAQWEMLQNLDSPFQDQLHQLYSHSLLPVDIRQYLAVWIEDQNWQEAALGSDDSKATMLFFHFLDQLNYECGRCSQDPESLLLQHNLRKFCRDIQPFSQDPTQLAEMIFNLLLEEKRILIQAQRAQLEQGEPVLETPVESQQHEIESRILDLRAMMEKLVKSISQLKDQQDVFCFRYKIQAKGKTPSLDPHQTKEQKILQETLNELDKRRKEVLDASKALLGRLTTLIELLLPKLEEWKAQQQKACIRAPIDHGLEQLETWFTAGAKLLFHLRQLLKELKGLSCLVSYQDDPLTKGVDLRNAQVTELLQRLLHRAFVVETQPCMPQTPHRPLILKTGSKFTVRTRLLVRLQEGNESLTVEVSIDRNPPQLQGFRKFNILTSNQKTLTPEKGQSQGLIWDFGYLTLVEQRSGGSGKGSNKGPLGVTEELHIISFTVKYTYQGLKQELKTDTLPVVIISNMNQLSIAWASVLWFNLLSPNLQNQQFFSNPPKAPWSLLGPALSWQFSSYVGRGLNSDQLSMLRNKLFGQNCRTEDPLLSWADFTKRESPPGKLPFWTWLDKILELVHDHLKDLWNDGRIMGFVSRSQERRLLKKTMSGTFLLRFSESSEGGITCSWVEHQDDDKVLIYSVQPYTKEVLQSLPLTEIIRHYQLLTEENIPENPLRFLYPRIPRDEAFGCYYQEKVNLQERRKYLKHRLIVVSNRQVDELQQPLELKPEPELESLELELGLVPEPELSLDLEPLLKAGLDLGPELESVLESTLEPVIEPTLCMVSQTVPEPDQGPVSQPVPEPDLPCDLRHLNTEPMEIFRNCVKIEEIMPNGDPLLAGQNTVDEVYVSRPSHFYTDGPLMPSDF
Sequence of Protein cereblon/Signal transducer and activator of transcription 2 (Homo sapiens) (Q96SW2 whole entry, looked up): as the sequence (Q96SW2 whole entry partner) above
Sequence of Protein cereblon/Signal transducer and activator of transcription 4 (Homo sapiens) (Q96SW2 whole entry, looked up, one chain of several): as the sequence (Q96SW2 whole entry partner) above

NC(=O)CC[C@H](NC(=O)[C@@H]1CC[C@@H]2CCN(C(=O)CCCCCC#Cc3cccc4c3CN(C3CCC(=O)NC3=O)C4=O)C[C@H](NC(=O)c3cc4cc(C(F)(F)P(=O)(O)O)ccc4[nH]3)C(=O)N21)C(=O)NC(c1ccccc1)c1ccccc1 (stereo partly specified)
Activity [1]: >90% | Activity [2]: >95% | Activity [3]: Active | Ratio [4]: > 100 | Activity [5]: inactive | DC50 [6]: 28 nM | Ratio [7]: > 100 | Ratio [8]: > 100 | Activity [9]: inactive | IC50 [10]: 13 nM | Kd [11]: 1000 nM | IC50 [12]: 610 nM | Activity [13]: inactive | Ratio [14]: > 100 | Activity [15]: inactive | Ratio [16]: > 100
